As usually defined, the solubility is the concentration that dissolves in the medium under given conditions. A higher solubility goes with a readily soluble substance.

SMILES strings stand for the structures. Active and inactive are the calls of the source. The calls are words filed in the database; no cut-off is given here.

The subject of data set [1] is MEF. Description: Cytotoxicity against slow-growing MEF at 5 uM by tetrazolium salt reduction assay. Type of data set: cell-based. The conditions noted are these: mouse. The method in brief:
(§1)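 MTT (tetrazolium salt reduction) read-out after cells grew for 3 days with the compound present, tested at 1 and 5 µM. Cell lines were C-26 mouse colon tumor cells and fast- and slow-growing non-tumoral mouse embryonic fibroblasts. Each measurement was run in quadruplicate and reported as average ± s.d.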

Data set [2] in a line: Drug uptake in rat liver mitochondria at 0.5 uM measured by TPP+ sensitive electrode. Type of data set: ADME. The conditions noted are these: in vitro.
The test system of data set [3] is MEF. Description: Cytotoxicity against fast-growing MEF at 5 uM by tetrazolium salt reduction assay. The conditions noted are these: Mus musculus. Type of data set: functional, cell-based. In short, it runs like this: as §1
In the next data set the test system is HCT-116. Kind of data set: Drug uptake in human HCT116 cells at 10 uM after 25 mins by fluorescence microscopic method. Conditions: hct-116, 25 min. Type of data set: ADME, cell-based. In short, it runs like this:
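Cultured HCT116 cells were imaged by fluorescence microscopy with excitation at 340 nm, just before compound addition and 25 min after it. Protonophore FCCP was then added and cells were imaged again 10 min later to check that the signal depends on membrane potential.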

Data set [4] in a line: Solubility in water. Type of data set: physicochemical.
The next data set concerns C26. Kind of data set: Cytotoxicity against mouse C26 cells at 5 uM by tetrazolium salt reduction assay. Type of data set: functional, cell-based. In short, it runs like this:
as §1

Consider `CC(=O)Oc1cc(/C=C/c2ccc(OCCCC[P+](c3ccccc3)(c3ccccc3)c3ccccc3)cc2)cc(OC(C)=O)c1.[I-]`, for which the Activity result in the data set on MEF [1] is recorded as “Not Active”; in data set [2], “Active”; in the data set on HCT-116, “Active”. Also, the outcome in the data set with MEF [3] and with C26 was Active. The compound further had a solubility in data set [4] of 97 µM.
Turning to `Oc1cc(O)cc(/C=C/c2ccc(OCCCC[P+](c3ccccc3)(c3ccccc3)c3ccccc3)cc2)c1.[I-]`, the Activity entry with MEF [1] is listed as “Not Active”; with HCT-116, “Active”. Also, the result with MEF [3] and in the data set with C26 was Active. The same compound registered a solubility in data set [4] of 31.2 µM.

The values are drawn from ChEMBL document CHEMBL1152239, “Development of mitochondria-targeted derivatives of resveratrol” (Bioorg Med Chem Lett, 2008).
